According to ChEMBL document CHEMBL5724801, “EUbOPEN Chemogenomics Library - Multiplex” (2024):
“And” between values parts separate entries of the source, which are not always exact repeats. Equal entries are not always repeated.

Test system: Fibroblast
Assay: Multiplex assay against human fibroblast
Format: toxicity, cell-based
How it was run: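 With compound added, live cells were imaged on a CQ1 microscope at 37°C and 5% CO2; staining with Hoechst33342, BioTracker Green Microtubule Cytoskeleton Dye, MitoTracker Red and Annexin V Alexa Fluor 680 had been done at seeding. The CellPathfinder machine-learning gating scheme split cells into Hoechst high-intensity objects or normal cells, normal cells into healthy, pyknosed or fragmented nuclei, and pyknosed cells into mitotic or apoptotic. The tubulin, mitochondrial-mass and membrane-permeability phenotypes are per cents of healthy-nucleus cells.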

[1] = 12 h, 1 µM, compound concentration 1 uM
[2] = 12 h, 10 µM, compound concentration 10 uM
[3] = 24 h, 1 µM, compound concentration 1 uM
[4] = 24 h, 10 µM, compound concentration 10 uM
[5] = 48 h, 1 µM, compound concentration 1 uM
[6] = 48 h, 10 µM, compound concentration 10 uM

## C=CC(=O)N1CCC[C@@H](n2nc(C(=O)Nc3ccc(CC(=O)N(C)C)c(C)c3C)c3c(N)ncnc32)C1
[1]
  Population Fragmented Nuclei (%): 10.1% and 3.17%
  Population Healthy Nuclei (%): 56.73% and 73.02%
  Population Hoechst High Intensity Objects (%): 0%
  Population Membrane Permeable-Phenotype (%): 1.69% and 0.72%
  Population Mitochondria Different-Phenotype (%): 9.32% and 5.8%
  Population Mitotic Cells (%): 97.1% and 80%
  Population Normal (%): 100%
  Population Pyknosed Nuclei (%): 33.17% and 23.81%
  Population Tubulin-Different-Phenotype (%): 14.41% and 5.8%
  Total Cell Count: 208 and 189
[2]
  Population Apoptotic (%): 5.56% and 8.57%
  Population Fragmented Nuclei (%): 8.2% and 7.93%
  Population Healthy Nuclei (%): 62.3% and 70.73%
  Population Hoechst High Intensity Objects (%): 0%
  Population Membrane Permeable-Phenotype (%): 9.65% and 7.76%
  Population Mitochondria Different-Phenotype (%): 11.4% and 13.79%
  Population Mitotic Cells (%): 94.44% and 91.43%
  Population Normal (%): 100%
  Population Pyknosed Nuclei (%): 29.51% and 21.34%
  Population Tubulin-Different-Phenotype (%): 21.93% and 32.76%
  Total Cell Count: 183 and 164
[3]
  Population Apoptotic (%): 18.18% and 16.67%
  Population Fragmented Nuclei (%): 12.88% and 6.53%
  Population Healthy Nuclei (%): 68.24% and 78.39%
  Population Hoechst High Intensity Objects (%): 0%
  Population Membrane Permeable-Phenotype (%): 3.77% and 2.56%
  Population Mitochondria Different-Phenotype (%): 7.55% and 8.33%
  Population Mitotic Cells (%): 81.82% and 83.33%
  Population Normal (%): 100%
  Population Pyknosed Nuclei (%): 18.88% and 15.08%
  Population Tubulin-Different-Phenotype (%): 13.21% and 10.26%
  Total Cell Count: 233 and 199
[4]
  Population Fragmented Nuclei (%): 12.56% and 7.73%
  Population Healthy Nuclei (%): 67.34% and 70.72%
  Population Hoechst High Intensity Objects (%): 0%
  Population Membrane Permeable-Phenotype (%): 8.96% and 3.12%
  Population Mitochondria Different-Phenotype (%): 9.7% and 14.06%
  Population Mitotic Cells (%): 95% and 84.62%
  Population Normal (%): 100%
  Population Pyknosed Nuclei (%): 20.1% and 21.55%
  Population Tubulin-Different-Phenotype (%): 23.13% and 33.59%
  Total Cell Count: 199 and 181
[5]
  Population Apoptotic (%): 13.79% and 22.22%
  Population Fragmented Nuclei (%): 7.48% and 7.76%
  Population Healthy Nuclei (%): 81.1% and 84.02%
  Population Hoechst High Intensity Objects (%): 0%
  Population Membrane Permeable-Phenotype (%): 0.97% and 1.63%
  Population Mitotic Cells (%): 86.21% and 77.78%
  Population Normal (%): 100%
  Population Pyknosed Nuclei (%): 11.42% and 8.22%
  Population Tubulin-Different-Phenotype (%): 5.34% and 12.5%
  Total Cell Count: 254 and 219
[6]
  Population Apoptotic (%): 22.22% and 18.75%
  Population Fragmented Nuclei (%): 7.14% and 11.46%
  Population Healthy Nuclei (%): 84.29% and 80.21%
  Population Hoechst High Intensity Objects (%): 0%
  Population Membrane Permeable-Phenotype (%): 3.39% and 5.84%
  Population Mitochondria Different-Phenotype (%): 12.99% and 3.9%
  Population Mitotic Cells (%): 77.78% and 81.25%
  Population Normal (%): 100%
  Population Pyknosed Nuclei (%): 8.57% and 8.33%
  Population Tubulin-Different-Phenotype (%): 19.21% and 29.22%
  Total Cell Count: 210 and 192

## Nc1nc(-c2ccco2)c2cnn(Cc3ccccc3F)c2n1
[1]
  Population Apoptotic (%): 50% and 45%
  Population Healthy Nuclei (%): 78% and 50%
  Population Hoechst High Intensity Objects (%): 0% and 6%
  Population Membrane Permeable-Phenotype (%): 1% and 2%
  Population Mitochondria Different-Phenotype (%): 2% and 5%
  Population Mitotic Cells (%): 50% and 54%
  Population Normal (%): 99% and 93%
  Population Pyknosed Nuclei (%): 11% and 17%
  Population Tubulin-Different-Phenotype (%): 26% and 42%
  Total Cell Count: 189 and 144
[2]
  Population Apoptotic (%): 54% and 47%
  Population Fragmented Nuclei (%): 16% and 39%
  Population Healthy Nuclei (%): 61% and 44%
  Population Hoechst High Intensity Objects (%): 8% and 10%
  Population Membrane Permeable-Phenotype (%): 0% and 5%
  Population Mitochondria Different-Phenotype (%): 7% and 13%
  Population Mitotic Cells (%): 45% and 52%
  Population Normal (%): 91% and 89%
  Population Pyknosed Nuclei (%): 21% and 16%
  Population Tubulin-Different-Phenotype (%): 38% and 51%
  Total Cell Count: 123 and 147
[3]
  Population Apoptotic (%): 50% and 56%
  Population Healthy Nuclei (%): 82% and 53%
  Population Hoechst High Intensity Objects (%): 0% and 6%
  Population Membrane Permeable-Phenotype (%): 0% and 4%
  Population Mitochondria Different-Phenotype (%): 2% and 5%
  Population Mitotic Cells (%): 50% and 43%
  Population Normal (%): 100% and 93%
  Population Pyknosed Nuclei (%): 7% and 17%
  Population Tubulin-Different-Phenotype (%): 24% and 37%
  Total Cell Count: 180 and 139
[4]
  Population Apoptotic (%): 70% and 43%
  Population Fragmented Nuclei (%): 19% and 43%
  Population Healthy Nuclei (%): 66% and 44%
  Population Hoechst High Intensity Objects (%): 6% and 8%
  Population Mitochondria Different-Phenotype (%): 8% and 5%
  Population Mitotic Cells (%): 29% and 56%
  Population Normal (%): 93% and 91%
  Population Pyknosed Nuclei (%): 14% and 11%
  Population Tubulin-Different-Phenotype (%): 39% and 46%
  Total Cell Count: 127 and 147
[5]
  Population Apoptotic (%): 45% and 57%
  Population Fragmented Nuclei (%): 16% and 41%
  Population Healthy Nuclei (%): 77% and 48%
  Population Hoechst High Intensity Objects (%): 3% and 6%
  Population Membrane Permeable-Phenotype (%): 2% and 4%
  Population Mitochondria Different-Phenotype (%): 1% and 9%
  Population Mitotic Cells (%): 54% and 42%
  Population Normal (%): 96% and 93%
  Population Pyknosed Nuclei (%): 6% and 10%
  Population Tubulin-Different-Phenotype (%): 26% and 37%
  Total Cell Count: 182 and 147
[6]
  Population Apoptotic (%): 80% and 50%
  Population Fragmented Nuclei (%): 25% and 50%
  Population Healthy Nuclei (%): 65% and 38%
  Population Hoechst High Intensity Objects (%): 9% and 5%
  Population Membrane Permeable-Phenotype (%): 0% and 16%
  Population Mitochondria Different-Phenotype (%): 10%
  Population Mitotic Cells (%): 20% and 50%
  Population Normal (%): 90% and 94%
  Population Pyknosed Nuclei (%): 9% and 10%
  Population Tubulin-Different-Phenotype (%): 27% and 51%
  Total Cell Count: 115 and 155
